Results as given in paper PMC6376552 (Antiviral Chemistry & Chemotherapy, 2019).
pEC50: −log10 of the molar value.

Tested on: HIV-1 (IIIB strain)
Experiment: MT-4 antiviral cytoprotection assay, five-day multi-cycle, wild type HIV-1
Assay type: cell-based
Conditions: CC50/EC50 ratio, wild type, MT-4
Procedure, shortened: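 MT-4 cells were pre-infected with a fresh 1:250 dilution of concentrated HIV-1 IIIB stock, or mock-infected for cytotoxicity. Test compound was serially diluted 1:3 in DMSO, then 200-fold into RPMI with 10% FBS and 1% P/S. Controls were no-drug and 5 µM AZT. After 5 days at 37°C, viability was read by CellTiter-Glo luminescence. EC50/CC50 were taken as 50% signal decrease from sigmoidal fits; SI = CC50/EC50.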

| Structure (SMILES) | SI (selectivity index) |
| --- | --- |
| COc1cc(F)c(C(=O)c2nc(N)cc(Nc3ccc(C#N)cc3)n2)c(F)c1 [Compound 11, 4-((6-amino-2–(2,6-difluoro-4-methoxybenzoyl)pyrimidin-4-yl)amino)benzonitrile] | 7.14 |
| N#Cc1ccc(Nc2cc(N)nc(C(=O)c3c(F)cc(F)cc3F)n2)cc1 [Compound 12, 4-((6-amino-2–(2,4,6-trifluorobenzoyl)pyrimidin-4-yl)amino)benzonitrile] | 24.3 |
| COc1cc(F)c(C(=O)c2cc(N)nc(Nc3ccc(C#N)cc3)n2)c(F)c1 [Compound 13, 4-((4-amino-6–(2,6-difluoro-4-methoxybenzoyl)pyrimidin-2-yl)amino)benzonitrile] | 4900 |
| N#Cc1ccc(Nc2nc(N)cc(C(=O)c3c(F)cc(F)cc3F)n2)cc1 [Compound 14, 4-((4-amino-6–(2,4,6-trifluorobenzoyl)pyrimidin-2-yl)amino)benzonitrile] | 935 |
| N#Cc1ccc(Nc2cc(C(=O)c3c(F)cc(F)cc3F)nc(N)n2)cc1 [Compound 16, 4-((2-amino-6–(2,4,6-trifluorobenzoyl)pyrimidin-4-yl)amino)benzonitrile] | 0.025 |
| COc1cc(C(=O)c2c(F)cc(F)cc2F)nc(Nc2ccc(C#N)cc2)n1 [Compound 22, 4-((4-methoxy-6–(2,4,6-trifluorobenzoyl)pyrimidin-2-yl)amino)benzonitrile] | 19.4 |
| COc1cc(F)c(Oc2cc(Cl)nc(Nc3ccc(C#N)cc3)n2)c(F)c1 [Compound 27, 4-((4-chloro-6–(2,6-difluoro-4-methoxyphenoxy)pyrimidin-2-yl)amino)benzonitrile] | 847 |
| N#Cc1ccc(Nc2nc(Cl)cc(Oc3c(F)cc(F)cc3F)n2)cc1 [Compound 28, 4-((4-chloro-6–(2,4,6-trifluorophenoxy)pyrimidin-2-yl)amino)benzonitrile] | 264 |
| COc1cc(F)c(Nc2cc(Cl)nc(Nc3ccc(C#N)cc3)n2)c(F)c1 [Compound 29, 4-((4-chloro-6-((2,6-difluoro-4-methoxyphenyl)amino)pyrimidin-2-yl)amino)benzonitrile] | 2667 |
| N#Cc1ccc(Nc2nc(Cl)cc(Nc3c(F)cc(F)cc3F)n2)cc1 [Compound 30, 4-((4-chloro-6-((2,4,6-trifluorophenyl)amino)pyrimidin-2-yl)amino)benzonitrile] | 378 |
| COc1cc(F)c(Oc2cc(OC)nc(Nc3ccc(C#N)cc3)n2)c(F)c1 [Compound 31, 4-((4–(2,6-difluoro-4-methoxyphenoxy)-6-methoxypyrimidin-2-yl)amino)benzonitrile] | 832 |

Same assay, conditions: Human immunodeficiency virus 1, IIIB, MT4, read-out: EC50 w.t.

| Structure (SMILES) | pEC50 |
| --- | --- |
| COc1cc(F)c(C(=O)c2nc(N)cc(Nc3ccc(C#N)cc3)n2)c(F)c1 [Compound 11, 4-((6-amino-2–(2,6-difluoro-4-methoxybenzoyl)pyrimidin-4-yl)amino)benzonitrile] | 6.06 |
| N#Cc1ccc(Nc2cc(N)nc(C(=O)c3c(F)cc(F)cc3F)n2)cc1 [Compound 12, 4-((6-amino-2–(2,4,6-trifluorobenzoyl)pyrimidin-4-yl)amino)benzonitrile] | 5.76 |
| COc1cc(F)c(C(=O)c2cc(N)nc(Nc3ccc(C#N)cc3)n2)c(F)c1 [Compound 13, 4-((4-amino-6–(2,6-difluoro-4-methoxybenzoyl)pyrimidin-2-yl)amino)benzonitrile] | 8.40 |
| N#Cc1ccc(Nc2nc(N)cc(C(=O)c3c(F)cc(F)cc3F)n2)cc1 [Compound 14, 4-((4-amino-6–(2,4,6-trifluorobenzoyl)pyrimidin-2-yl)amino)benzonitrile] | 7.59 |
| N#Cc1ccc(Nc2cc(C(=O)c3c(F)cc(F)cc3F)nc(N)n2)cc1 [Compound 16, 4-((2-amino-6–(2,4,6-trifluorobenzoyl)pyrimidin-4-yl)amino)benzonitrile] | 4.40 |
| COc1cc(C(=O)c2c(F)cc(F)cc2F)nc(Nc2ccc(C#N)cc2)n1 [Compound 22, 4-((4-methoxy-6–(2,4,6-trifluorobenzoyl)pyrimidin-2-yl)amino)benzonitrile] | 6.33 |
| COc1cc(F)c(Oc2cc(Cl)nc(Nc3ccc(C#N)cc3)n2)c(F)c1 [Compound 27, 4-((4-chloro-6–(2,6-difluoro-4-methoxyphenoxy)pyrimidin-2-yl)amino)benzonitrile] | 7.72 |
| N#Cc1ccc(Nc2nc(Cl)cc(Oc3c(F)cc(F)cc3F)n2)cc1 [Compound 28, 4-((4-chloro-6–(2,4,6-trifluorophenoxy)pyrimidin-2-yl)amino)benzonitrile] | 7.28 |
| COc1cc(F)c(Nc2cc(Cl)nc(Nc3ccc(C#N)cc3)n2)c(F)c1 [Compound 29, 4-((4-chloro-6-((2,6-difluoro-4-methoxyphenyl)amino)pyrimidin-2-yl)amino)benzonitrile] | 8.22 |
| N#Cc1ccc(Nc2nc(Cl)cc(Nc3c(F)cc(F)cc3F)n2)cc1 [Compound 30, 4-((4-chloro-6-((2,4,6-trifluorophenyl)amino)pyrimidin-2-yl)amino)benzonitrile] | 7.57 |
| COc1cc(F)c(Oc2cc(OC)nc(Nc3ccc(C#N)cc3)n2)c(F)c1 [Compound 31, 4-((4–(2,6-difluoro-4-methoxyphenoxy)-6-methoxypyrimidin-2-yl)amino)benzonitrile] | 7.72 |

Same assay, conditions: wild type, MT-4 cells

| Structure (SMILES) | anti-HIV activity in words |
| --- | --- |
| COc1cc(F)c(C(=O)c2nc(N)cc(Nc3ccc(C#N)cc3)n2)c(F)c1 [Compound 11, 4-((6-amino-2–(2,6-difluoro-4-methoxybenzoyl)pyrimidin-4-yl)amino)benzonitrile] | micromolar range |
| N#Cc1ccc(Nc2cc(N)nc(C(=O)c3c(F)cc(F)cc3F)n2)cc1 [Compound 12, 4-((6-amino-2–(2,4,6-trifluorobenzoyl)pyrimidin-4-yl)amino)benzonitrile] | micromolar range |
| COc1cc(F)c(C(=O)c2cc(N)nc(Nc3ccc(C#N)cc3)n2)c(F)c1 [Compound 13, 4-((4-amino-6–(2,6-difluoro-4-methoxybenzoyl)pyrimidin-2-yl)amino)benzonitrile] | low nanomolar activities |
| N#Cc1ccc(Nc2nc(N)cc(C(=O)c3c(F)cc(F)cc3F)n2)cc1 [Compound 14, 4-((4-amino-6–(2,4,6-trifluorobenzoyl)pyrimidin-2-yl)amino)benzonitrile] | low nanomolar activities |
| N#Cc1ccc(Nc2cc(C(=O)c3c(F)cc(F)cc3F)nc(N)n2)cc1 [Compound 16, 4-((2-amino-6–(2,4,6-trifluorobenzoyl)pyrimidin-4-yl)amino)benzonitrile] | micromolar range |

Tested on: HIV-1 encoding RT mutation K103N
Experiment: MT-4 antiviral assay against HIV-1 encoding RT mutation K103N
Assay type: cell-based
Conditions: Human immunodeficiency virus 1, MT4, read-out: EC50 K103N

| Structure (SMILES) | pEC50 |
| --- | --- |
| COc1cc(F)c(C(=O)c2cc(N)nc(Nc3ccc(C#N)cc3)n2)c(F)c1 [Compound 13, 4-((4-amino-6–(2,6-difluoro-4-methoxybenzoyl)pyrimidin-2-yl)amino)benzonitrile] | 6.65 |
| N#Cc1ccc(Nc2nc(N)cc(C(=O)c3c(F)cc(F)cc3F)n2)cc1 [Compound 14, 4-((4-amino-6–(2,4,6-trifluorobenzoyl)pyrimidin-2-yl)amino)benzonitrile] | 5.77 |
| COc1cc(F)c(Oc2cc(Cl)nc(Nc3ccc(C#N)cc3)n2)c(F)c1 [Compound 27, 4-((4-chloro-6–(2,6-difluoro-4-methoxyphenoxy)pyrimidin-2-yl)amino)benzonitrile] | 6.38 |
| N#Cc1ccc(Nc2nc(Cl)cc(Oc3c(F)cc(F)cc3F)n2)cc1 [Compound 28, 4-((4-chloro-6–(2,4,6-trifluorophenoxy)pyrimidin-2-yl)amino)benzonitrile] | 6.18 |
| COc1cc(F)c(Nc2cc(Cl)nc(Nc3ccc(C#N)cc3)n2)c(F)c1 [Compound 29, 4-((4-chloro-6-((2,6-difluoro-4-methoxyphenyl)amino)pyrimidin-2-yl)amino)benzonitrile] | 6.69 |
| N#Cc1ccc(Nc2nc(Cl)cc(Nc3c(F)cc(F)cc3F)n2)cc1 [Compound 30, 4-((4-chloro-6-((2,4,6-trifluorophenyl)amino)pyrimidin-2-yl)amino)benzonitrile] | 5.99 |
| COc1cc(F)c(Oc2cc(OC)nc(Nc3ccc(C#N)cc3)n2)c(F)c1 [Compound 31, 4-((4–(2,6-difluoro-4-methoxyphenoxy)-6-methoxypyrimidin-2-yl)amino)benzonitrile] | 6.35 |

Tested on: HIV-1 encoding RT mutation Y181C
Experiment: MT-4 antiviral assay against HIV-1 encoding RT mutation Y181C
Assay type: cell-based
Conditions: Human immunodeficiency virus 1, MT4, read-out: EC50 Y181C

| Structure (SMILES) | pEC50 |
| --- | --- |
| COc1cc(F)c(C(=O)c2cc(N)nc(Nc3ccc(C#N)cc3)n2)c(F)c1 [Compound 13, 4-((4-amino-6–(2,6-difluoro-4-methoxybenzoyl)pyrimidin-2-yl)amino)benzonitrile] | 6.10 |
| N#Cc1ccc(Nc2nc(N)cc(C(=O)c3c(F)cc(F)cc3F)n2)cc1 [Compound 14, 4-((4-amino-6–(2,4,6-trifluorobenzoyl)pyrimidin-2-yl)amino)benzonitrile] | 5.41 |
| COc1cc(F)c(Oc2cc(Cl)nc(Nc3ccc(C#N)cc3)n2)c(F)c1 [Compound 27, 4-((4-chloro-6–(2,6-difluoro-4-methoxyphenoxy)pyrimidin-2-yl)amino)benzonitrile] | 5.78 |
| N#Cc1ccc(Nc2nc(Cl)cc(Oc3c(F)cc(F)cc3F)n2)cc1 [Compound 28, 4-((4-chloro-6–(2,4,6-trifluorophenoxy)pyrimidin-2-yl)amino)benzonitrile] | 5.60 |
| COc1cc(F)c(Nc2cc(Cl)nc(Nc3ccc(C#N)cc3)n2)c(F)c1 [Compound 29, 4-((4-chloro-6-((2,6-difluoro-4-methoxyphenyl)amino)pyrimidin-2-yl)amino)benzonitrile] | 6.19 |
| N#Cc1ccc(Nc2nc(Cl)cc(Nc3c(F)cc(F)cc3F)n2)cc1 [Compound 30, 4-((4-chloro-6-((2,4,6-trifluorophenyl)amino)pyrimidin-2-yl)amino)benzonitrile] | 5.70 |
| COc1cc(F)c(Oc2cc(OC)nc(Nc3ccc(C#N)cc3)n2)c(F)c1 [Compound 31, 4-((4–(2,6-difluoro-4-methoxyphenoxy)-6-methoxypyrimidin-2-yl)amino)benzonitrile] | 5.36 |

Tested on: not listed separately
Experiment: MT-4 cytotoxicity assay
Assay type: cell-based
Conditions: human, MT-4 cells (mock-infected), CC50, MT-4 cell line, n = 3

| Structure (SMILES) | CC50 at 5 days [nM] |
| --- | --- |
| COc1cc(F)c(C(=O)c2nc(N)cc(Nc3ccc(C#N)cc3)n2)c(F)c1 [Compound 11, 4-((6-amino-2–(2,6-difluoro-4-methoxybenzoyl)pyrimidin-4-yl)amino)benzonitrile] | 6240 |
| N#Cc1ccc(Nc2cc(N)nc(C(=O)c3c(F)cc(F)cc3F)n2)cc1 [Compound 12, 4-((6-amino-2–(2,4,6-trifluorobenzoyl)pyrimidin-4-yl)amino)benzonitrile] | 42000 |
| COc1cc(F)c(C(=O)c2cc(N)nc(Nc3ccc(C#N)cc3)n2)c(F)c1 [Compound 13, 4-((4-amino-6–(2,6-difluoro-4-methoxybenzoyl)pyrimidin-2-yl)amino)benzonitrile] | 19600 |
| N#Cc1ccc(Nc2nc(N)cc(C(=O)c3c(F)cc(F)cc3F)n2)cc1 [Compound 14, 4-((4-amino-6–(2,4,6-trifluorobenzoyl)pyrimidin-2-yl)amino)benzonitrile] | 24300 |
| N#Cc1ccc(Nc2cc(C(=O)c3c(F)cc(F)cc3F)nc(N)n2)cc1 [Compound 16, 4-((2-amino-6–(2,4,6-trifluorobenzoyl)pyrimidin-4-yl)amino)benzonitrile] | 981 |
| COc1cc(C(=O)c2c(F)cc(F)cc2F)nc(Nc2ccc(C#N)cc2)n1 [Compound 22, 4-((4-methoxy-6–(2,4,6-trifluorobenzoyl)pyrimidin-2-yl)amino)benzonitrile] | 9160 |
| COc1cc(F)c(Oc2cc(Cl)nc(Nc3ccc(C#N)cc3)n2)c(F)c1 [Compound 27, 4-((4-chloro-6–(2,6-difluoro-4-methoxyphenoxy)pyrimidin-2-yl)amino)benzonitrile] | 16100 |
| N#Cc1ccc(Nc2nc(Cl)cc(Oc3c(F)cc(F)cc3F)n2)cc1 [Compound 28, 4-((4-chloro-6–(2,4,6-trifluorophenoxy)pyrimidin-2-yl)amino)benzonitrile] | 14000 |
| COc1cc(F)c(Nc2cc(Cl)nc(Nc3ccc(C#N)cc3)n2)c(F)c1 [Compound 29, 4-((4-chloro-6-((2,6-difluoro-4-methoxyphenyl)amino)pyrimidin-2-yl)amino)benzonitrile] | 16000 |
| N#Cc1ccc(Nc2nc(Cl)cc(Nc3c(F)cc(F)cc3F)n2)cc1 [Compound 30, 4-((4-chloro-6-((2,4,6-trifluorophenyl)amino)pyrimidin-2-yl)amino)benzonitrile] | 10200 |
| COc1cc(F)c(Oc2cc(OC)nc(Nc3ccc(C#N)cc3)n2)c(F)c1 [Compound 31, 4-((4–(2,6-difluoro-4-methoxyphenoxy)-6-methoxypyrimidin-2-yl)amino)benzonitrile] | 15800 |
